IDH1 R132H inh: inhibitors of IDH1 R132H reductase, primary screen, biochemical, plate reader, single point; diaphorase/resazurin fluorescence, 60 min; inhibition, % at 10 µM; 70,000 tested, 0.18% active; AID 624101, 2012; in the data active means inhibition above about 34%; inconclusive means no clear call, values can overlap the other calls; inactive means below about 11%;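 further: 0% = DMSO and 100% = no enzyme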
Target sequence (O75874 whole entry R132H): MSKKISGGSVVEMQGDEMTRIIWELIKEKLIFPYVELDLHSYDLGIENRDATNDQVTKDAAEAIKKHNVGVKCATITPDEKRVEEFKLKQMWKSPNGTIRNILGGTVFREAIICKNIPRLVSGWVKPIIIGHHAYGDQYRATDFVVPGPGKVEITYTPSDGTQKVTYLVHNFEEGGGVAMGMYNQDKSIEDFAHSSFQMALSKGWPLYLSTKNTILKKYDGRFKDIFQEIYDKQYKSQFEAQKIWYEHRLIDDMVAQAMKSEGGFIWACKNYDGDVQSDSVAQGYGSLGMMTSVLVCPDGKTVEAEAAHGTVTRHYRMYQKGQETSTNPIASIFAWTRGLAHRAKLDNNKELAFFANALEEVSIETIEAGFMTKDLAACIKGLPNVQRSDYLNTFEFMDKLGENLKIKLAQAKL
T cruzi growth-1: T. cruzi intracellular proliferation inhibitors, primary screen, cell-based, beta-gal Tulahuen parasites, NIH3T3 host, luminescence. inhibition, % at 8.34 µM. T. cruzi beta-gal in NIH3T3, GalScreen luminescence, 90 h. AID 624255, 2012. 77,000 tested, 5.9% active;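 active means mean inhibition above about 93%, with at least 55% of replicates each passing it, limit read from the data, passing the limit was not always enough; inconclusive means only one of those two conditions holds; inactive means neither condition holds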
KDM4C inh: inhibitors of GASC-1 (KDM4C) histone demethylase, primary screen, biochemical, single concentration HTS | Lysine-specific demethylase 4C (Homo sapiens), Q9H3R0 | GST-KDM4C 2-372, H3K9me3 peptide, LANCE TR-FRET | inhibition, % at 12.5 µM | 96,000 tested, 0.15% active | AID 720574, 2013;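 active means mean replicate inhibition above about 25%, with at least 55% of replicates also reaching it, limit read from the data, passing the limit was not always enough; inconclusive means only one of those two conditions met; inactive means neither condition met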
Target sequence (Q9H3R0 2-372 limits assumed): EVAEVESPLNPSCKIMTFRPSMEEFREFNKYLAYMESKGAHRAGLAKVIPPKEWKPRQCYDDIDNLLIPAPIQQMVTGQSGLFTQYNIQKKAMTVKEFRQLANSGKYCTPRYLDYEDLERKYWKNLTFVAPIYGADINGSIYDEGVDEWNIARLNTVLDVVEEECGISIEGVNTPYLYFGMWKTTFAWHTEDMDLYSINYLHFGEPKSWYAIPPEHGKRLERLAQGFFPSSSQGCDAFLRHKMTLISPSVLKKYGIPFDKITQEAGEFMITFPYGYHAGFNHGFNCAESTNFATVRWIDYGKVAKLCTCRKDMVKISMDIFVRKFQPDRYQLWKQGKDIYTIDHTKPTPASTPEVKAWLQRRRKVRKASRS
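System: N-terminal GST-fused human GASC-1 (KDM4C) fragment, residues 2-372; amount: enzyme final amount 10 nM; incubation: reaction 30 min RT, detection step 1 h RT; medium: HEPES buffer, pH 7.5, plus ascorbate; technique: LANCE TR-FRET, Eu antibody, ULight-streptavidin, EDTA, ex 340 nm, em 618/671 nm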
T cruzi growth-2: T. cruzi intracellular proliferation inhibitors, confirmation, cell-based, NIH3T3 host, beta-gal parasite, luminescence, cherry-pick; inhibition, % at 8.35 µM; T. cruzi beta-gal in NIH3T3, GalScreen luminescence, 90 h; AID 651739, 2012; shares compounds with T cruzi growth-1; 5,600 tested, 72% active;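 active means mean replicate inhibition above about 95% and at least 55% of replicates individually reaching it, limit read from the data; inconclusive means only one of the two criteria is met; inactive means neither criterion is met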
T cruzi growth-3: inhibitors of intracellular T. cruzi replication, confirmation, NIH3T3 host cells, beta-gal parasites, cherry-pick, set 2; shares compounds with T cruzi growth-1; T. cruzi beta-gal in NIH3T3, GalScreen luminescence, 90 h; inhibition, % at 2.09 µM; 5,600 tested, 21% active;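 active means mean inhibition above about 95%, with at least 55% of replicates also reaching it, limit read from the data; inconclusive means meets just one of the two conditions; inactive means meets neither condition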;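 further: plate controls were neutral control median for no effect and positive control median for full effect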
NIH3T3 tox: cytotoxicity in mouse NIH/3T3 fibroblasts, confirmation, cytotoxicity control for T. cruzi proliferation inhibitor project, cell-based, cherry-pick, single point. 5,600 tested, 14% active. cytotoxicity (signal decrease), % at 8.35 µM. shares compounds with T cruzi growth-1. NIH/3T3 viability, CellTiter-Glo ATP luminescence, 90 h;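 active means mean signal decrease across replicates above about 35% based on untreated-well scatter, with enough replicates individually passing, limit read from the data; inconclusive means no rule stated though some were filed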;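 further: 0% = median of neutral control wells and 100% = median of positive control wells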
3T3 cytotox 2: NIH/3T3 fibroblast cytotoxicity, confirmation, cytotoxicity control, cell-based, cherry-pick, single point, set 2; shares compounds with T cruzi growth-1; NIH/3T3 viability, CellTiter-Glo ATP luminescence, 90 h; inhibition, % at 24.9 µM; 5,600 tested, 56% active; AID 651744, 2012;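 active means mean loss of cell viability signal at or above a set limit, and enough replicates individually reaching it; inconclusive means meets only the mean limit or only the replicate share; inactive means meets neither condition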;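 further: 0% = median of neutral control wells and 100% = median of positive control wells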
Starred values were filed as active, the others as inactive; ? = inconclusive; / = not tested or not shown. Many of the other results were omitted from the sample, so hits are more common in it than they were.

SMILES | IDH1 R132H inh | T cruzi growth-1 | KDM4C inh | T cruzi growth-2 | T cruzi growth-3 | NIH3T3 tox | 3T3 cytotox 2
COCC#Cc1ccc([C@@H]2[C@H]3CN(S(=O)(=O)c4ccc(OC)cc4)CCCCN3[C@H]2CO)cc1 | / | 98.9* | 0.3 | 100.3* | 43.0 | 4.3 | 31.0*
C[C@H]1CN([C@@H](C)CO)S(=O)(=O)c2ccc(C#CCN(C)C)cc2O[C@@H]1CN(C)C(=O)C1CCC1 | / | 104.8* | -0.7 | 105.6* | 94.8 | 3.3 | -9.5
CN(C)C(=O)c1cccc(-c2ccc3c(c2)[C@@H]2[C@@H](CCN2S(=O)(=O)c2ccccc2)[C@H](CO)N3)c1 | / | 112.3* | -0.1 | 97.4* | 80.4 | 22.7 | 23.2
C[C@H](CO)N1C[C@H](C)[C@H](CN(C)S(=O)(=O)c2ccccc2)OCCCC[C@H](C)Oc2ccc(NS(=O)(=O)c3ccc(Cl)cc3)cc2C1=O | / | 117.7* | -3.0 | 103.9* | 88.2 | -18.3 | -4.7
COc1ccc2c3c(n(C)c2c1)[C@@H](CO)N(C(=O)c1cnccn1)CC31CCN(C(=O)c2cnccn2)CC1 | / | / | 3.8 | / | / | / | /
N#C[C@@H]1[C@H](c2ccc(-c3cccnc3)cc2)[C@H](CO)N1C(=O)C1CCC1 | / | 41.8 | 1.8 | / | / | / | /
Cn1cnc(S(=O)(=O)N2CCCCN3[C@H](CO)[C@H](c4ccc(-c5ccccc5)cc4)[C@@H]3C2)c1 | / | 55.2 | -1.2 | / | / | / | /
O=C(C[C@@H]1CC[C@@H]2[C@H](COC[C@@H](O)CN2C(=O)Nc2ccc(Cl)c(Cl)c2)O1)NCc1ccncc1 | / | 127.2* | 9.8 | 74.1 | -7.6 | 4.0 | ?
CCOC(=O)c1c(NC(=O)c2ccc(Cn3cc(Br)cn3)o2)sc2c1CCCC2 | -0.2 | / | / | / | / | / | /
COc1ccc(-c2ccc([C@H]3[C@@H](CO)N4CCCCN(CC5CCOCC5)C[C@H]34)cc2)cc1 | / | 100.9* | -0.3 | 93.5 | 67.0 | 18.7 | 96.1*
C[C@@H]1CN([C@H](C)CO)C(=O)c2cc(NC(=O)NC3CCCCC3)ccc2O[C@@H](C)CCCCO[C@H]1CN(C)S(=O)(=O)c1ccc(Cl)cc1 | / | 87.2 | 0.0 | / | / | / | /
C[C@H](CO)N1C[C@H](C)[C@@H](CN(C)Cc2cccnc2)Oc2cc(C#CCN(C)C)ccc2S1(=O)=O | 0.1 | 104.2* | 3.2 | 102.7* | 103.5* | 23.2 | 21.4
CN(C)c1ccc2c(c1)[C@@H]1C[C@@H](CC(=O)N3CCc4ccccc4C3)O[C@@H](CO)[C@@H]1O2 | -0.7 | 135.2* | 9.8 | 25.5 | 21.8 | -3.4 | 11.1
C[C@H](CO)N1C[C@H](C)[C@H](CN(C)Cc2ccc(C(=O)O)cc2)Oc2c(NC(=O)c3cnccn3)cccc2C1=O | -1.2 | 1.2 | -0.1 | / | / | / | /
C[C@@H]1CN([C@H](C)CO)S(=O)(=O)c2ccc(C#CC3CC3)cc2O[C@H]1CN(C)C(=O)Nc1cc(F)ccc1F | -0.4 | 76.4 | 1.2 | / | / | / | /
CNC[C@@H]1OCCCC[C@@H](C)Oc2ccc(NC(=O)CCC(F)(F)F)cc2C(=O)N([C@@H](C)CO)C[C@H]1C | 3.8 | -20.7 | 5.6 | / | / | / | /
COc1cccc(C#Cc2ccc3c(c2)[C@H]2[C@H](CCN2S(=O)(=O)c2ccccc2)[C@H](CO)N3)c1 | / | 104.6* | 0.5 | 108.4* | 84.4 | 14.2 | 17.0
CCCNC(=O)N(C)C[C@@H]1Oc2ncc(C#CC3CC3)cc2C(=O)N([C@@H](C)CO)C[C@@H]1C | 0.0 | 78.2 | -0.1 | / | / | / | /
COc1cccc(NC(=O)N(C)C[C@@H]2Oc3cc(-c4ccccc4F)ccc3S(=O)(=O)N([C@H](C)CO)C[C@H]2C)c1 | / | 37.7 | -1.4 | / | / | / | /
C[C@@H]1CN([C@@H](C)CO)S(=O)(=O)c2ccc(C#Cc3ccncc3)cc2O[C@H]1CN(C)S(=O)(=O)c1ccccc1 | 0.0 | 82.4 | -6.5 | / | / | / | /
C[C@H](CO)N1C[C@H](C)[C@H](CN(C)Cc2cccc(C(F)(F)F)c2)Oc2ncc(/C=C/c3ccccc3)cc2C1=O | 0.0 | 116.3* | 0.7 | 104.7* | 112.0* | -18.7 | 80.1*
O=S(=O)(Cc1ccccc1)N1CCCCN2[C@@H](CO)[C@@H](c3ccc(C#Cc4ccccc4)cc3)[C@@H]2C1 | / | -11.6 | -4.1 | / | / | / | /
CN(C)CCCNC(=O)C[C@@H]1CC[C@H]2[C@@H](COC[C@@H](O)CN2CC2CCCC2)O1 | / | 79.9 | 0.0 | / | / | / | /
O=C(Nc1ccccc1F)N1CCCCN2[C@H](C1)[C@H](c1ccc(C#Cc3ccccc3)cc1)[C@@H]2CO | / | 69.4 | 0.9 | / | / | / | /
CCCNC(=O)N(C)C[C@H]1Oc2ncc(C#CC3(O)CCCC3)cc2C(=O)N([C@@H](C)CO)C[C@@H]1C | -2.6 | / | 0.4 | / | / | / | /
SMILES | IDH1 R132H inh | T cruzi growth-1 | KDM4C inh | T cruzi growth-2 | T cruzi growth-3 | NIH3T3 tox | 3T3 cytotox 2
Cn1cnc(S(=O)(=O)N2CC[C@@H]3[C@H](CO)Nc4ccc(-c5ccc(F)cc5)cc4[C@@H]32)c1 | / | 51.3 | -2.0 | / | / | / | /
C[C@@H]1CN([C@@H](C)CO)C(=O)c2cccc(NC(=O)C3CC3)c2O[C@H]1CN(C)Cc1ccc(Cl)c(Cl)c1 | 1.7 | 34.1 | 0.0 | / | / | / | /
O=C(C[C@H]1CC[C@@H]2[C@H](COC[C@@H](O)CN2Cc2ccc3c(c2)OCO3)O1)N1CCOCC1 | / | -19.5 | 1.5 | / | / | / | /
C[C@@H]1CN([C@H](C)CO)C(=O)c2cc(C3=CCCCC3)cnc2O[C@@H]1CN(C)Cc1ccccn1 | 0.5 | / | 0.2 | / | / | / | /
C[C@H]1CCCCO[C@H](CN(C)C(=O)CCC(F)(F)F)[C@@H](C)CN([C@@H](C)CO)C(=O)c2cc(NS(=O)(=O)c3cn(C)cn3)ccc2O1 | 3.8 | 103.4 | -1.9 | / | / | / | /
CCCC#Cc1ccc2c(c1)O[C@@H](CN(C)Cc1cccnc1)[C@H](C)CN([C@H](C)CO)S2(=O)=O | 16.2 | 119.3* | -0.8 | 97.2* | 96.3* | 45.0* | 105.0*
O=C(Cn1ccc([N+](=O)[O-])n1)Nc1cccnc1 | -0.5 | / | / | / | / | / | /
C[C@@H]1CN([C@H](C)CO)C(=O)c2cc(NS(=O)(=O)c3ccc(F)cc3)ccc2O[C@H]1CN(C)S(=O)(=O)c1ccc(Cl)cc1 | 3.0 | 30.0 | -0.9 | / | / | / | /
C/C=C/c1ccc2c(c1)O[C@H](CN(C)S(=O)(=O)c1ccccc1OC)[C@@H](C)CN([C@H](C)CO)S2(=O)=O | -6.3 | 116.5* | -2.0 | 106.2* | 86.4 | 39.1* | ?
